Calls of active or inactive are those of the source. The calls are words filed in the database; no cut-off is given here.
Tests used:
[1] = target: Histone deacetylase 1 (Homo sapiens) (UniProt Q13547); assay: Inhibition of human recombinant GST-tagged HDAC1 expressed in Sf9 cells using Fluor de Lys as substrate at 5 uM after 0.5 hrs by fluorimetry
Procedure, shortened: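 GST-HDAC1 was expressed in Sf9 cells via baculovirus and purified on glutathione beads. Enzyme was incubated with Fluor de Lys acetyl-lysine substrate ±5 µM compound for 0.5 h at 37 °C, followed by developer for 30 min. Fluorescence was read at ex 360/em 460 nm and reported as percent of control activity.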

[2] = target: Histone deacetylase (Homo sapiens) (UniProt Q13547+O15379+Q9UBN7+Q92769+Q9UQL6+Q8WUI4+Q9BY41+Q96DB2+P56524+Q9UKV0+Q969S8); assay: Inhibition of HDAC1 in human U937 cells assessed a increase in histone H3 acetylation in human U937 cells at 5 uM after 24 hrs by Western blot analysis; assay type: cell-based; settings: U-937
Procedure, shortened: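 U937 cells were treated 24 h at 5 µM, then lysed in Triton extraction buffer. Histones were acid-extracted with 0.2 M HCl overnight at 4 °C and protein was quantified by Bradford. 10 µg of histone extract was run on 15% polyacrylamide gels and immunoblotted with pan-acetyl-histone H3 antibody.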

U-937 [3] = assay: Cell cycle arrest in human U937 cells assessed as accumulation at G1 phase at 5 uM after 30 hrs by propidium iodide staining based flow cytometry; assay type: functional
Procedure, shortened: (§1)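 U937 cells in RPMI with 10% FBS and antibiotics, kept at 200,000 cells/mL, exposed to compound at 5 µM (in DMSO). DNA content was read by flow cytometry and phases modelled with ModFit. Values are means of independent duplicates.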

[4] = target: CREB-binding protein/Histone acetyltransferase p300 (Homo sapiens) (UniProt Q09472+Q92793); assay: Inhibition of recombinant human p300/CBP using [3H]-acetyl CoA at 50 uM after 2 hrs by scintillation counting relative to control; assay type: protein assay
CREB-binding protein/Histone acetyltransferase p300 (Homo sapiens), sequence (Q09472 whole entry, looked up, the tested form may be a part): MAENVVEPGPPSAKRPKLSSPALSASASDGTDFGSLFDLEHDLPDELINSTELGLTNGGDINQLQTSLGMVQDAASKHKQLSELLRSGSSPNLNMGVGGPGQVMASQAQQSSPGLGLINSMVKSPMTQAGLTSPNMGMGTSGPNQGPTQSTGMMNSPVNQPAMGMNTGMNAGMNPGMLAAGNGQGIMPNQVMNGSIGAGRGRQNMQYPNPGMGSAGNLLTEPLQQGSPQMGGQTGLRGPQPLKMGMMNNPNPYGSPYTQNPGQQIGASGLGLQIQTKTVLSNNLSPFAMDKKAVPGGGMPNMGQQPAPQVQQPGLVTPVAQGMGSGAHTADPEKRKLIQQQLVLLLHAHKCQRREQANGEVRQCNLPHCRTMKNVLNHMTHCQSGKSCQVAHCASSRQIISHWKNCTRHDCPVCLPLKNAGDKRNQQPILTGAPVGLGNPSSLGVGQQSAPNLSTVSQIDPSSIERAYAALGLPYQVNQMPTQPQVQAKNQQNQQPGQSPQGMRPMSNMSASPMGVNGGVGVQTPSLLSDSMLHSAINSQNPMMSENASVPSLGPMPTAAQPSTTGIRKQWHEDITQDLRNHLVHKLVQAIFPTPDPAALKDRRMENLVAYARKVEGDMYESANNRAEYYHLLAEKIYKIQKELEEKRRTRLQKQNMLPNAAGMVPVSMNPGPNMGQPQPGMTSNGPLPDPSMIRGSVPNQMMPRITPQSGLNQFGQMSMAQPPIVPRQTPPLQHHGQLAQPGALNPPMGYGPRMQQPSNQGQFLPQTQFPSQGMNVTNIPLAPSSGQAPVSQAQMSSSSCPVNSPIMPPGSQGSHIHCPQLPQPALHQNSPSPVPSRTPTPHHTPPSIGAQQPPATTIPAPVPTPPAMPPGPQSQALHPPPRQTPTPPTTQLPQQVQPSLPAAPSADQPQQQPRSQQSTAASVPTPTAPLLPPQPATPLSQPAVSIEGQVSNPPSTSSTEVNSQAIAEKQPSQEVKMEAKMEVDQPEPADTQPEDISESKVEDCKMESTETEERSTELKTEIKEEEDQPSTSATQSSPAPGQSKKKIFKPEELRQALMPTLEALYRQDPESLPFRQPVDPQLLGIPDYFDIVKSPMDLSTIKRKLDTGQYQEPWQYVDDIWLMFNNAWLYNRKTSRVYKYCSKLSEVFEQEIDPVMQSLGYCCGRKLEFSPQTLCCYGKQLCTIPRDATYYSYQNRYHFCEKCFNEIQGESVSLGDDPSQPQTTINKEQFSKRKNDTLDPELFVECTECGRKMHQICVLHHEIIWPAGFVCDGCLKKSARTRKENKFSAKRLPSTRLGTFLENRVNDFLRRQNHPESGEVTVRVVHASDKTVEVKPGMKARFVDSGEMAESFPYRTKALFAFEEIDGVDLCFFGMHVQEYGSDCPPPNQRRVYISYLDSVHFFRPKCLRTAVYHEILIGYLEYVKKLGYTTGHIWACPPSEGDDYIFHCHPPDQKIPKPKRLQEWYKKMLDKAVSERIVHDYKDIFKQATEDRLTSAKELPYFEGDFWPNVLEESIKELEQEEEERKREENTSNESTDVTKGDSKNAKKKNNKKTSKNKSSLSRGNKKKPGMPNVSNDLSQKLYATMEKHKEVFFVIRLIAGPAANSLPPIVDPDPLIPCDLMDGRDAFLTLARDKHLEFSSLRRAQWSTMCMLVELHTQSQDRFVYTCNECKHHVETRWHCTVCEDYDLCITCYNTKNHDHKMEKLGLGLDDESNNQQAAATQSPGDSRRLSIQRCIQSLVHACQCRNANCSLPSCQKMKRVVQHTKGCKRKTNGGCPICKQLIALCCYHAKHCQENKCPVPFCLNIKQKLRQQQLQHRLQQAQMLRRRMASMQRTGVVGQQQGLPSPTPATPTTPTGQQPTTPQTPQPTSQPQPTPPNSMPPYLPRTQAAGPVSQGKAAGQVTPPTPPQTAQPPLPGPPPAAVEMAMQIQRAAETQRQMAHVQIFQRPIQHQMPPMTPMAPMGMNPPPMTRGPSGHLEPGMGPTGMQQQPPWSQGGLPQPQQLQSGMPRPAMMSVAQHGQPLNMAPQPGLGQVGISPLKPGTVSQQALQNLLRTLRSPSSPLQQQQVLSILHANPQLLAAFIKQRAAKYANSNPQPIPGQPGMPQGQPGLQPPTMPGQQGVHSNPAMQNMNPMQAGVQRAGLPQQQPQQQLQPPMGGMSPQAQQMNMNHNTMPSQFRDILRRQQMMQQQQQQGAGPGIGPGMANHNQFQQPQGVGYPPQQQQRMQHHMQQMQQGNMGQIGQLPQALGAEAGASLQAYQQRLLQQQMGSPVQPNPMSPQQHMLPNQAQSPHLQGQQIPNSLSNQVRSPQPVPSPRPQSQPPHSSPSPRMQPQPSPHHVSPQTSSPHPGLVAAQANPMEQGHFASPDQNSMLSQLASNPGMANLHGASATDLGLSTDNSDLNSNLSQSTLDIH
CREB-binding protein/Histone acetyltransferase p300 (Homo sapiens), sequence (Q92793 whole entry, looked up, the tested form may be a part): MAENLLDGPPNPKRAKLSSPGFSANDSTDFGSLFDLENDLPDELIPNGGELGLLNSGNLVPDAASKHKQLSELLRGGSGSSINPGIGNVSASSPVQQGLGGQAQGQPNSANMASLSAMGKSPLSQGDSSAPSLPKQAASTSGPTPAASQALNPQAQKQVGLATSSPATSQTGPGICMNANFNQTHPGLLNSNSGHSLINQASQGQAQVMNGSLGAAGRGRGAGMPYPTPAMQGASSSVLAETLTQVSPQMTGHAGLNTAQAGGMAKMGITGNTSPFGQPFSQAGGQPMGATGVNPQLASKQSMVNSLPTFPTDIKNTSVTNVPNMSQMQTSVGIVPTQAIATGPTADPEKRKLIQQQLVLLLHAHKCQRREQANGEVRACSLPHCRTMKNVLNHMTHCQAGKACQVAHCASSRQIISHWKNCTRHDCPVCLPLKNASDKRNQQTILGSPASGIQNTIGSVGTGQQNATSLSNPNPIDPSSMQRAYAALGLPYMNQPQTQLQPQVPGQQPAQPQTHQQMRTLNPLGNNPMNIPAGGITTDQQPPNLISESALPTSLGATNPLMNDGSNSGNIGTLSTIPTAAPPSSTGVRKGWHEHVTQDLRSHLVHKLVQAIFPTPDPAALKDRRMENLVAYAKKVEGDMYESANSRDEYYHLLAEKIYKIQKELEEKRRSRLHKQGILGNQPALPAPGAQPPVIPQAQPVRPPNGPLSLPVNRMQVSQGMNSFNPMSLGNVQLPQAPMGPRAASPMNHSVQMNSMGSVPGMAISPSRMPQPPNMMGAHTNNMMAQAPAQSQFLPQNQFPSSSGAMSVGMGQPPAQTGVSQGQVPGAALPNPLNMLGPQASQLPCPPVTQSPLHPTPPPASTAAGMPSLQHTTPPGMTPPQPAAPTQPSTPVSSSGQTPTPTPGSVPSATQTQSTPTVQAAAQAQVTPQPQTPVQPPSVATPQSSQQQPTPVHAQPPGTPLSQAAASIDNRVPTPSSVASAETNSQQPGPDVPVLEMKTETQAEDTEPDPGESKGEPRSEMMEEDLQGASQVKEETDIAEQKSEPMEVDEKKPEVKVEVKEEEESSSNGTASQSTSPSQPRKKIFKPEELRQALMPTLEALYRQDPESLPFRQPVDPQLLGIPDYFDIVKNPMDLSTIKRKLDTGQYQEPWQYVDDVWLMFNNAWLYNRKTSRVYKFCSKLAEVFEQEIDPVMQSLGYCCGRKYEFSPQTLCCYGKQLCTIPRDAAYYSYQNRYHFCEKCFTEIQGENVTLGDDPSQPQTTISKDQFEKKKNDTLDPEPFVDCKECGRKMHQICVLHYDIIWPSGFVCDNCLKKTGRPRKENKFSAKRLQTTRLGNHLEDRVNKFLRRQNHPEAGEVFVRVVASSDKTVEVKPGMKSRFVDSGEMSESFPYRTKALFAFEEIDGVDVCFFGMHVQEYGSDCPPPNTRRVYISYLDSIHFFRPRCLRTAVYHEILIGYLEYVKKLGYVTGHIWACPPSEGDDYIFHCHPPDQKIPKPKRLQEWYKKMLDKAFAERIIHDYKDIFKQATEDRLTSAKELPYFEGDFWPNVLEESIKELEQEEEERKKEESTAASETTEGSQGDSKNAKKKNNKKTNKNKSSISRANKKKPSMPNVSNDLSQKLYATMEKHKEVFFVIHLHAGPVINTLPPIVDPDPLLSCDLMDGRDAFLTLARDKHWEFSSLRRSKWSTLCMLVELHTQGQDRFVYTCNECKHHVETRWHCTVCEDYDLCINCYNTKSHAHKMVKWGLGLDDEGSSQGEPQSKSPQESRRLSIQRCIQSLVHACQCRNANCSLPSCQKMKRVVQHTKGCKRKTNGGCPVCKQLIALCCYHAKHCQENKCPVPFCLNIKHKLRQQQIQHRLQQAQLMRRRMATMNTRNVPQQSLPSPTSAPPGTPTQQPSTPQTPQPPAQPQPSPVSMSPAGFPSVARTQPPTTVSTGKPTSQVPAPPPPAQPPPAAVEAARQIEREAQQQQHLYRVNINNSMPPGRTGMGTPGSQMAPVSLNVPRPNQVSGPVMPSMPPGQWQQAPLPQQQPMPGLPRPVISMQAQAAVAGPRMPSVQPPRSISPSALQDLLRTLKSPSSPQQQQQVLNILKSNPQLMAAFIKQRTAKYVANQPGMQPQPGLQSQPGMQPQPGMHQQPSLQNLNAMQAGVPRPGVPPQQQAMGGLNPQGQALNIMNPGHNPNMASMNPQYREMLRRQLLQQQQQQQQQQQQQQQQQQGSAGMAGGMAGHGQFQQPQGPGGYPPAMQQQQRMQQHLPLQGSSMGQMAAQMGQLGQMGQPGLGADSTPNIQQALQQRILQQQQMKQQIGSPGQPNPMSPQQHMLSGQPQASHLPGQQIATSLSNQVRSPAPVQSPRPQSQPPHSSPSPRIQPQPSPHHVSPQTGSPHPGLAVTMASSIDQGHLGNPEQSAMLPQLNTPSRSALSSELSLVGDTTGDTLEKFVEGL
Procedure, shortened: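 CBP fragment (aa 1098–1877) expressed in E. coli BL21 and affinity-purified (1 µg) was incubated in HAT buffer with histone H4 peptide (aa 2–24, 10 µg) and 20 µM acetyl CoA carrying 0.5 µCi/mL [³H]-acetyl CoA, compound at 50 µM, for 2 h at 37 °C. Samples were spotted on P81 paper in triplicate, washed in TCA and acetone, and counted. Output is percent of untreated control.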

U-937 [5] = assay: Induction of apoptosis in human U937 cells assessed as caspase 3 activation at 5 uM after 30 hrs by FACS analysis; assay type: functional
Procedure, shortened: (§2)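 Caspase 3 activity was read in living U937 cells after 5 µM exposure. About 1×10^6 cells were washed twice in cold PBS and loaded 1 h on ice with cell-permeable fluorescent substrate FAM-DEVD-FMK. After washing, cells were analysed by FACS. Runs were in duplicate; values are mean ± SD.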

[6] = target: T1, NAD-dependent protein deacetylase sirtuin-1 (Homo sapiens) (UniProt Q96EB6); assay: Inhibition of recombinant human SIRT1 lysine deacetylase activity at 50 uM after 60 mins by fluorimetry relative to control
T1 sequence (whole entry): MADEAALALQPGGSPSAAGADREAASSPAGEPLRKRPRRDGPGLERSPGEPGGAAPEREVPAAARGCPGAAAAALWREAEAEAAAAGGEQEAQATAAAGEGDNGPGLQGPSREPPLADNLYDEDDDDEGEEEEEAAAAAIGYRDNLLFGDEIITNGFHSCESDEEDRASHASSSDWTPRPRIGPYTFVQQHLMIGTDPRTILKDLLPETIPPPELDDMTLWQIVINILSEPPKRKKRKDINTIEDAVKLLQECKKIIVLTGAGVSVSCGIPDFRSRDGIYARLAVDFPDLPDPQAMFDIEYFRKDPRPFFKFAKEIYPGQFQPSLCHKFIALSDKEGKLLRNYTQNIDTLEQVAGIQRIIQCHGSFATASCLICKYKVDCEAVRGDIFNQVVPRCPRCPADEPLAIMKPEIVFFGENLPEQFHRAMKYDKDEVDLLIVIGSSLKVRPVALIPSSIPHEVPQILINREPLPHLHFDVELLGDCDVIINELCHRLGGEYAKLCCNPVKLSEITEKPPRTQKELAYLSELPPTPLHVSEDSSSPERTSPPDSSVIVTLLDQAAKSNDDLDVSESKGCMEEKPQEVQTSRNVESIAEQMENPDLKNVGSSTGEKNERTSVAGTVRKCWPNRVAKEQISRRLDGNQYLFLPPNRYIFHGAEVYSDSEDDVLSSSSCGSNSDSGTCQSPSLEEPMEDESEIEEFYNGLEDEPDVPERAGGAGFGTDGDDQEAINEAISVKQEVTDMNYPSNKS
Procedure, shortened: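 Human SIRT1 expressed in E. coli BL21 and affinity-purified (1 µg) was reacted with acetylated p53 peptide (aa 379–382), 1 mM DTT and 200 µM NAD⁺, with compound at 50 µM, 60 min at 37 °C. Fluorescence was read at ex 360/em 450 nm. Results are mean and SD of four independent experiments as percent of untreated control.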

U-937 [7] = assay: Induction of human U937 cell differentiation into granulocytes assessed as expression of CD11c marker on cell membrane at 5 uM after 30 to 40 hrs by PI staining based FACS analysis; assay type: functional
Procedure, shortened: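 After 5 µM treatment, U937 cells were stained with PE-conjugated anti-CD11c; controls got PE mouse IgG1, 30 min at 4 °C in the dark. Cells were washed and taken up in PBS with propidium iodide (0.25 µg/mL), then read by FACS. Result is percent CD11c-positive/PI-negative cells, mean of independent quadruplicates.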

U-937 [8] = assay: Cell cycle arrest in human U937 cells assessed as accumulation at G1 phase at 5 uM by propidium iodide staining based flow cytometry; assay type: functional; settings: TDE = time-dependent effect; procedure, shortened: as §1
[9] = Inhibition of HDAC in cell-free system
[10] = Inhibition of DNMT in cell-free system
U-937 [11] = assay: Induction of apoptosis in human U937 cells assessed as caspase 3 activation at 5 uM after 40 hrs by FACS analysis; assay type: functional, cell-based; procedure, shortened: as §2
U-937 [12] = assay: Cell cycle arrest in human U937 cells assessed as accumulation at G1 phase at 5 uM after 48 hrs by propidium iodide staining based flow cytometry; assay type: functional; procedure, shortened: as §1
U-937 [13] = assay: Cell cycle arrest in human U937 cells assessed as accumulation at G2/M phase at 5 uM after 30 hrs by propidium iodide staining based flow cytometry; assay type: functional; procedure, shortened: as §1
U-937 [14] = assay: Cell cycle arrest in human U937 cells assessed as accumulation at S phase at 5 uM after 48 hrs by propidium iodide staining based flow cytometry; assay type: functional; procedure, shortened: as §1
U-937 [15] = assay: Cell cycle arrest in human U937 cells assessed as accumulation at G2/M phase at 5 uM after 48 hrs by propidium iodide staining based flow cytometry; assay type: functional; procedure, shortened: as §1

SMILES	inhibition [1]	Activity [2]	inhibition [4]	inhibition [6]	Activity (U-937 [3])	further results
O=C(NCCCCCCSSCCCCCCNC(=O)/C(Cc1ccc(O)c(Br)c1)=N/O)/C(Cc1ccc(O)c(Br)c1)=N/O	inactive	–	–	–	–	–
CSCCNC(=O)/C(Cc1ccc(O)c(Br)c1)=N/O	inactive	–	–	–	–	Activity (U-937 [7]): Active
Cc1ccc(C(=O)Nc2ccc(S(=O)(=O)O)c3cc(S(=O)(=O)O)cc(S(=O)(=O)O)c23)cc1NC(=O)c1cccc(NC(=O)Nc2cccc(C(=O)Nc3cc(C(=O)Nc4ccc(S(=O)(=O)O)c5cc(S(=O)(=O)O)cc(S(=O)(=O)O)c45)ccc3C)c2)c1	–	–	–	Active	–	–
O=C(CCCCCCC(=O)Nc1ccccc1)NO	–	–	–	–	Active	–
O=C(NCCO)/C(Cc1ccc(O)c(Br)c1)=N/O	inactive	–	–	–	–	–
COCCNC(=O)/C(Cc1ccc(O)c(Br)c1)=N/O	inactive	–	–	–	–	–
Nc1ccccc1NC(=O)c1ccc(CNC(=O)OCc2cccnc2)cc1	–	–	–	–	Active	–
C=CC/C=C\C/C=C\CCCCCCCc1cccc(O)c1C(=O)O	–	–	Active	–	–	–
O=C(NCCCCCCNC(=O)/C(Cc1ccc(O)c(Br)c1)=N/O)/C(Cc1ccc(O)c(Br)c1)=N/O	inactive	–	–	–	–	–
O=C(NCCSSCCNC(=O)/C(Cc1ccccc1)=N/O)/C(Cc1ccccc1)=N/O	Active	Active	inactive	Active	80%	caspase 3 activation (U-937 [5]): 30%
O=C(NCCSSCCNC(=O)/C(Cc1cc(Br)c(O)c(Br)c1)=N/O)/C(Cc1cc(Br)c(O)c(Br)c1)=N/O	inactive	Active	inactive	Active	80%	Activity (U-937 [11]): inactive
O=C1C=CC2(C=C1Br)CC(C(=O)NCCSSCCNC(=O)C1=NOC3(C=CC(=O)C(Br)=C3)C1)=NO2 (stereo not given)	inactive	–	–	–	–	Activity (U-937 [12]): inactive; Activity (U-937 [13]): Active; Activity (U-937 [14]): inactive; Activity (U-937 [5]): Active; Activity (U-937 [15]): inactive
O=C(CCc1ccc(O)c(Br)c1)NCCSSCCNC(=O)CCc1ccc(O)c(Br)c1	inactive	–	inactive	Active	80%	Activity (U-937 [11]): inactive

Further lines, with some results ahead:

inhibition [1]	Activity [2]	inhibition [4]	inhibition [6]	SMILES	Activity (U-937 [3])	further results
inactive	–	–	–	O=C(NCCCCSSCCCCNC(=O)/C(Cc1ccc(O)c(Br)c1)=N/O)/C(Cc1ccc(O)c(Br)c1)=N/O	–	–
Active	Active	inactive	Active	O=C(NCCSSCCNC(=O)/C(Cc1ccc(O)c(Cl)c1)=N/O)/C(Cc1ccc(O)c(Cl)c1)=N/O	80%	caspase 3 activation (U-937 [5]): 30%
Active	Active	inactive	Active	O=C(NCCSSCCNC(=O)/C(Cc1ccc(O)c(F)c1)=N/O)/C(Cc1ccc(O)c(F)c1)=N/O	80%	caspase 3 activation (U-937 [5]): 30%
inactive	–	–	–	O=C(NCCCCCSSCCCCCNC(=O)/C(Cc1ccc(O)c(Br)c1)=N/O)/C(Cc1ccc(O)c(Br)c1)=N/O	–	–
inactive	–	–	–	O=C(NCCCSSCCCNC(=O)/C(Cc1ccc(O)c(Br)c1)=N/O)/C(Cc1ccc(O)c(Br)c1)=N/O	–	–
Active	–	inactive	Active	O=C(NCCSSCCNC(=O)/C(Cc1ccc(O)c(Br)c1)=N/O)/C(Cc1ccc(O)c(Br)c1)=N/O [PSAMMAPLIN A]	60%	Activity (U-937 [8]): tde; Activity (U-937 [7]): Active; IC50 [9]: 4.2 nM; Activity (U-937 [5]): Active; IC50 [10]: 18.6 nM
Active	Active	inactive	Active	O=C(NCCSSCCNC(=O)/C(Cc1ccc(O)c(I)c1)=N/O)/C(Cc1ccc(O)c(I)c1)=N/O	80%	caspase 3 activation (U-937 [5]): 30%
Active	Active	inactive	Active	O=C(NCCSSCCNC(=O)/C(Cc1cccc(O)c1)=N/O)/C(Cc1cccc(O)c1)=N/O	80%	caspase 3 activation (U-937 [5]): 30%
Active	Active	inactive	Active	O=C(NCCSSCCNC(=O)/C(Cc1ccc(O)cc1)=N/O)/C(Cc1ccc(O)cc1)=N/O	80%	caspase 3 activation (U-937 [5]): 30%

Reference: ChEMBL document CHEMBL1817548, “Epigenetic profiling of the antitumor natural product psammaplin A and its analogues” (Bioorg Med Chem, 2011)
